Measurements published in ChEMBL document CHEMBL1122260, “Synthesis and biological activity of prostaglandin lactones” (J Med Chem, 1983).

Experiments:
Gerbillinae [1] = assay: Gerbil colon stimulation relative to PGE1 (100); Range from (0.1-0.3); assay type: functional
How it was run: (§1)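 Isolated ascending colon from male gerbils (Meriones unguiculatus) mounted in de Jalon's solution (NaCl 154 mM, KCl 0.54 mM, CaCl2 0.27 mM, NaHCO3 1.78 mM, glucose 5.55 mM); isotonic contractions recorded with linear transducers in 5-mL baths.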

Rattus norvegicus [2] = species: Rattus norvegicus; assay: Blood pressure potency in rat relative to PGE1 (100); value ranges from (0.1-0.3); assay type: functional
How it was run: (§2)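 Mature female albino rats, pentobarbital anesthesia (30 mg/kg ip, supplemented as needed), pretreated with atropine sulfate (0.08 mg sc) and pentolinium tartrate (2 mg iv). Test solutions or emulsions injected via femoral vein; carotid arterial pressure recorded by transducer. Change in mmHg (rise or fall) compared with standards: PGE1 for depressor, PGF2α for pressor responses.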

Gerbillinae [3] = assay: Gerbil colon stimulation relative to PGE1 (100); Range from (1-3); assay type: functional; how it was run: as §1
Rattus norvegicus [4] = species: Rattus norvegicus; assay: Blood pressure potency in rat relative to PGF2-alpha (100); value ranges from (3-10); assay type: functional; how it was run: as §2
[5] = Plasma hydrolysis of percent cross reaction of substrate with PGF2-alpha antisera; assay type: ADME, cell-free
How it was run: (§3)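 Substrates incubated with saline (control), hog liver esterase, or rat, monkey or human blood plasma for 2 h or 20 h; released PGF2α quantified by radioimmunoassay as cross-reactivity with PGF2α antisera. PGF2α itself served as assay positive control. Substrate cross-reaction with the antisera determined separately.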

Gerbillinae [6] = assay: Gerbil colon stimulation relative to PGE1 (100); Range is between (1-3); assay type: functional; how it was run: as §1
Sus scrofa [7] = species: Sus scrofa; assay: Plasma hydrolysis following 2 h incubation with hog liver esterase; assay type: functional; how it was run: as §3
Sus scrofa [8] = species: Sus scrofa; assay: Plasma hydrolysis following 20 hr incubation with hog liver esterase; assay type: functional; how it was run: as §3
Homo sapiens [9] = species: Homo sapiens; assay: Plasma hydrolysis following 2 hr incubation with human plasma; assay type: functional; how it was run: as §3
Homo sapiens [10] = species: Homo sapiens; assay: Plasma hydrolysis following 20 hr incubation with human plasma; assay type: functional; how it was run: as §3
Monkey [11] = assay: Plasma hydrolysis following 20 hr incubation with monkey plasma; assay type: functional, Cercopithecidae; how it was run: as §3
Monkey [12] = assay: Plasma hydrolysis following 2 hr incubation with monkey plasma; assay type: functional, Cercopithecidae; how it was run: as §3
Rattus norvegicus [13] = species: Rattus norvegicus; assay: Plasma hydrolysis following 2 hr incubation with rat plasma; assay type: functional; how it was run: as §3
Rattus norvegicus [14] = species: Rattus norvegicus; assay: Plasma hydrolysis following 20 hr incubation with rat plasma; assay type: functional; how it was run: as §3
Rattus norvegicus [15] = species: Rattus norvegicus; assay: Blood pressure potency in rat relative to PGE1 (100). Range is between (0.1-3); assay type: functional; how it was run: as §2
Rattus norvegicus [16] = assay: in vivo Urinary excretion of PGF2-alpha metabolite in rats, when administered sc (1 mg/rat) urinary excretion on day 2 Range is between (0.7-1.1).; assay type: functional, Urine
Rattus norvegicus [17] = assay: in vivo Urinary excretion of PGF2-alpha metabolite in rats, when administered sc (1 mg/rat) urinary excretion on day 1 Range is between (1.3-1.6).; assay type: functional, Urine
Rattus norvegicus [18] = species: Rattus norvegicus; assay: Blood pressure potency in rat relative to PGE1 (100); value ranges from( 0.1-0.3); assay type: functional; how it was run: as §2
Rattus norvegicus [19] = species: Rattus norvegicus; assay: Blood pressure potency in rat relative to PGE1 (100); assay type: functional; how it was run: as §2
Rattus norvegicus [20] = assay: in vivo urinary excretion of PGF2-alpha metabolite in rats, when administered sc (1 mg/rat) urinary excretion on day 1; assay type: functional, Urine
Rattus norvegicus [21] = assay: in vivo urinary excretion of PGF2-alpha metabolite in rats, when administered sc (1 mg/rat) urinary excretion on day 2; assay type: functional, Urine
Rattus norvegicus [22] = species: Rattus norvegicus; assay: Blood pressure potency in rat relative to PGE1 (100); Range is between (1-3); assay type: functional; how it was run: as §2
Gerbillinae [23] = assay: Gerbil colon stimulation relative to PGE1 (100); assay type: functional; how it was run: as §1
Rattus norvegicus [24] = species: Rattus norvegicus; assay: Blood pressure potency in rat relative to PGF2-alpha (100). Range is between (32-100).; assay type: functional; how it was run: as §2
Gerbillinae [25] = assay: Gerbil colon stimulation relative to PGE1 (100); Range from (32-100); assay type: functional; how it was run: as §1

Row | Cross reaction [5] [%] | Structure (SMILES) | Relative potency (Gerbillinae [6]) | Hydrolysis (Sus scrofa [7]) [%] | Hydrolysis (Sus scrofa [8]) [%] | Hydrolysis (Homo sapiens [9]) [%] | Hydrolysis (Homo sapiens [10]) [%] | Hydrolysis (Monkey [11]) [%] | Hydrolysis (Monkey [12]) [%] | Hydrolysis (Rattus norvegicus [13]) [%] | Hydrolysis (Rattus norvegicus [14]) [%] | also measured
1 |  | CCCCC[C@@H]1/C=C\C2C(=O)CC(O)[C@@H]2C/C=C\CCCC(=O)O1 (some centres not stated) |  |  |  |  |  |  |  |  |  | Relative potency (Gerbillinae [1]): 0.1; Relative potency (Rattus norvegicus [2]): 0.1
2 |  | C[C@@](O)(/C=C/C1[C@H](O)C[C@@H]2OC(=O)CCC/C=C\C[C@H]12)CCc1ccccc1 (some centres not stated) |  |  |  |  |  |  |  |  |  | Relative potency (Gerbillinae [3]): 1; Relative potency (Rattus norvegicus [4]): 3
3 | < 0.05 | CCCCC[C@H](O)/C=C/C1[C@H](O)C[C@@H]2OC(=O)CCC/C=C\C[C@H]12 (some centres not stated) | 1 | 0.2 | 1.8 | 0.06 | 0.4 | 0.3 | 0.06 | 0.2 | 0.8 | Relative potency (Rattus norvegicus [15]): 0.1; Urinary excretion (Rattus norvegicus [16]): 0.9 µg; Urinary excretion (Rattus norvegicus [17]): 1.4 µg
4 |  | CCCCC[C@](C)(O)/C=C/C1[C@H](O)C[C@@H]2OC(=O)C(F)(F)CC/C=C\C[C@H]12 (some centres not stated) |  |  |  |  |  |  |  |  |  | Relative potency (Gerbillinae [3]): 1; Relative potency (Rattus norvegicus [18]): 0.1
5 |  | CCCCC[C@@H]1/C=C\C2C=CC(=O)[C@@H]2C/C=C\CCCC(=O)O1 (some centres not stated) | 0.1 |  |  |  |  |  |  |  |  | Relative potency (Rattus norvegicus [19]): 0.1
6 | 100 | CCCCC[C@H](O)/C=C/[C@@H]1[C@@H](C/C=C\CCCC(=O)O)[C@@H](O)C[C@H]1O [DINOPROST] |  | 100 | 100 | 100 | 100 | 100 | 100 | 100 | 100 | Urinary excretion (Rattus norvegicus [20]): 252 µg; Urinary excretion (Rattus norvegicus [21]): 14.5 µg
7 |  | CCCCC[C@@H]1/C=C\C2[C@H](O)CC(=O)[C@@H]2C/C=C\CCCC(=O)O1 (some centres not stated) | 1 |  |  |  |  |  |  |  |  | Relative potency (Rattus norvegicus [22]): 1
8 |  | O=C1CCC/C=C\C[C@@H]2C(/C=C\[C@@H](CCc3ccccc3)O1)[C@H](O)C[C@@H]2O (some centres not stated) |  |  |  |  |  |  |  |  |  | Relative potency (Gerbillinae [23]): <0.1; Relative potency (Rattus norvegicus [24]): 32
9 | 2.4 | CCCCC[C@@H](/C=C/C1[C@H](O)C[C@H](O)[C@@H]1C/C=C\CCCC(=O)O)OC(C)=O (some centres not stated) |  | 59.1 | 85 | 3.3 | 6.8 | 9.4 | 3.6 | 18 | 25.7 | 
10 |  | CCCCC(C)(C)[C@H](O)/C=C/C1[C@H](O)C[C@@H]2OC(=O)CCC/C=C\C[C@H]12 (some centres not stated) |  |  |  |  |  |  |  |  |  | Relative potency (Gerbillinae [25]): 32; Relative potency (Rattus norvegicus [2]): 0.1
